In PubChem BioAssay AID602319 (The Scripps Research Institute Molecular Screening Center, 2012) one finds inhibition data, which are given here for 17 compounds.

Calls of active or inactive are those of the source.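 Rule for the calls: active = inhibition of at least 50% at 0.01 µM compound; inactive = the rest.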

This test concerns the target Monoacylglycerol lipase ABHD6 (Mus musculus) (UniProt Q8R2Y0). Description: ABHD6 inhibition in mouse proteome, late-stage follow-up, selectivity assay for DAGLb inhibitor project, biochemical, gel-based competitive ABPP, fluorescence, in vitro (AID 602319). Particulars: Neuro-2A membrane proteome, HT-01 probe, stronger effect = higher value. The procedure, abridged: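 Material – Neuro-2A cell membrane proteome, native mouse ABHD6 · Medium – DPBS · Reagent – HT-01 probe at 1 µM · Times – compound preincubation 30 min, probe labelling 30 min, 37 °C · Measured by – SDS-PAGE with in-gel fluorescence scan, band integrated optical density · Controls – DMSO-only high control, blank gel region as low control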

Sequence of Monoacylglycerol lipase ABHD6 (Mus musculus) (Q8R2Y0 whole entry, looked up): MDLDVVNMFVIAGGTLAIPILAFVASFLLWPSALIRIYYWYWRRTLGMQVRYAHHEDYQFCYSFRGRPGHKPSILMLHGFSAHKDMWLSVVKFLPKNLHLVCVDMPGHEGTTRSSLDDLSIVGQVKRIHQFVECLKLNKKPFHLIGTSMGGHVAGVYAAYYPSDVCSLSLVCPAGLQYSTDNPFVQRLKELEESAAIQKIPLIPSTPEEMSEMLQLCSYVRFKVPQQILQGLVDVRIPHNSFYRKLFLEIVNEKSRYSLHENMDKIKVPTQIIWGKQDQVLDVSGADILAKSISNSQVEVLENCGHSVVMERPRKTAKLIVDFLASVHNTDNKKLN

What is called inhibition is the change of the read-out against control, counted positive when it falls. In the case of `O=C(c1ccc(-c2ccc(-c3cn(C(=O)N4CCCCC4Cc4ccccc4)nn3)cc2)cc1)N1CCCCC1` (centres undefined), the inhibition by setting is: (ABHD6 inhibition, at 0.001 µM) 9%; (at 0.01 µM) 79%.
For the compound `O=C(N1CCCCC1c1ccccc1)n1cc(C(O)(c2ccccc2)c2ccccc2)nn1` (centres undefined), the inhibition runs as follows: (ABHD6 inhibition, at 0.001 µM) 32%; (at 0.01 µM) 47% (inactive).
The matching figures for `NC(=O)c1ccc(-c2ccc(-c3cn(C(=O)N4CCCCC4c4ccccc4)nn3)cc2)cc1` (centres undefined): 17% and 27% (inactive).
Take `O=C(c1ccc(-c2ccc(-c3cn(C(=O)N4CCCCC4c4ccccc4)nn3)cc2)cc1)N1CCCCC1` (centres undefined): the inhibition (ABHD6 inhibition, at 0.001 µM) came out at 35% and the inhibition (at 0.01 µM) was 94%.
The matching figures for `COc1ccccc1-c1ccc(-c2cn(C(=O)N3CCCCC3CCc3ccccc3)nn2)cc1` (centres undefined): 27% and 70%.
Take `O=C(N1CCCCC1c1ccccc1)n1cc(-c2ccc(-c3ccc(CO)cc3)cc2)nn1` (centres undefined): the inhibition runs as follows: (ABHD6 inhibition, at 0.001 µM) 18%; (at 0.01 µM) 47% (inactive).
Taken in the same sequence, the figures for `O=C(N1CCCCC1c1ccccc1)n1cc(-c2ccc(-c3ccccc3CO)cc2)nn1` (centres undefined) were 38% and 98%.
The matching figures for `O=C(N1CCCCC1CCc1ccccc1)n1cc(-c2ccc(-c3ccccc3)cc2)nn1` (centres undefined): 21% and 40% (inactive).
Taken in the same sequence, the figures for `O=C(O)c1ccc(-c2ccc(-c3cn(C(=O)N4CCCCC4CCc4ccccc4)nn3)cc2)cc1` (centres undefined) were 7% and 10% (inactive).
In the case of `COc1ccccc1-c1ccc(-c2cn(C(=O)N3CCC(Cc4ccccc4)CC3)nn2)cc1`, the inhibition is, setting by setting: (ABHD6 inhibition, at 0.001 µM) 78%; (at 0.01 µM) 100%.
In the case of `O=C(N1CCCCC1c1ccccc1)n1cc(-c2ccc(-c3ccccc3)cc2)nn1` (centres undefined), the inhibition reads like this: (ABHD6 inhibition, at 0.001 µM) 18%; (at 0.01 µM) 66%.
Consider `O=C(N1CCCCC1Cc1ccccc1)n1cc(-c2ccc(-c3cccc(CO)c3)cc2)nn1` (centres undefined), for which the inhibition is 41% (ABHD6 inhibition, at 0.001 µM) and 90% (at 0.01 µM).
`O=C(O)c1cccc(-c2ccc(-c3cn(C(=O)N4CCCCC4CCc4ccccc4)nn3)cc2)c1` (centres undefined): the inhibition is, setting by setting: (ABHD6 inhibition, at 0.001 µM) 33%; (at 0.01 µM) 94%.
The matching figures for `COc1ccccc1-c1ccc(-c2cn(C(=O)N3CCCCC3c3ccccc3)nn2)cc1` (centres undefined): 32% and 90%.
Taken in the same sequence, the figures for `O=C(O)c1cccc(-c2ccc(-c3cn(C(=O)N4CCCCC4c4ccccc4)nn3)cc2)c1` (centres undefined) were 36% and 100%.
As for `COc1ccc(-c2ccc(-c3cn(C(=O)N4CCCCC4c4ccccc4)nn3)cc2)cc1` (centres undefined), the inhibition is, setting by setting: (ABHD6 inhibition, at 0.001 µM) 8%; (at 0.01 µM) 18% (inactive).
The matching figures for `COc1ccccc1-c1ccc(-c2cn(C(=O)N3CCCC(Cc4ccccc4)C3)nn2)cc1` (centres undefined): 53% and 100%.
